Assay results as given in ChEMBL document CHEMBL4130346, “New quinoline-arylamidine hybrids: Synthesis, DNA/RNA binding and antitumor activity” (Eur J Med Chem, 2017).
Active and inactive are the calls of the source. No cut-off for these calls is given here.

What was measured:
[1] = Chemical stability in aqueous solution after several weeks; assay type: physicochemical; conditions: buffer
In short: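 Aqueous compound solutions were monitored for several weeks by UV-Vis absorbance at 220-900 nm. Linearity with concentration was checked up to 3.5 × 10^-5 mol dm-3, and spectra were recorded at 25–90 °C with reproducibility checked on cooling to 25 °C.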

Raji = assay: Growth inhibition of human Raji cells after 72 hrs by MTT assay; assay type: functional
In short: (§1)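 Leukemia cells (1x10^5 cells/cm3) were exposed to compound for 72 h, then MTT (5 mg/cm3) was added for 4 h. Formazan was dissolved with 10% SDS in 0.01 mol dm-3 HCl and absorbance read at 595 nm. Percent growth was taken versus untreated control minus background. GI50 came from a variable-slope fit, as mean ± SD of three independent experiments in triplicate.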

Calf thymus DNA [2] = assay: Binding affinity to calf thymus DNA assessed as hypochromic effect by UV-vis spectrophotometric method; assay type: nucleic-acid assay; conditions: Bos taurus
In short: (§2)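 UV-Vis titration at room temperature in Na cacodylate buffer (I = 0.05 mol dm-3, pH 7.0). Portions of ct-DNA or polyA-polyU were added to a fixed compound concentration until saturation, with dilution correction. Polynucleotide was measured as phosphate. Ks and n were obtained by Scatchard analysis, together with the hypochromic change at the absorption maximum.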

[3] = Binding affinity to polyA-polyU (unknown origin) assessed as hypochromic effect by UV-vis spectrophotometric method; in short: as §2
[4] = Growth inhibition of MDCK1 cells after 72 hrs by MTT assay; set-up: species or system Canis lupus familiaris; conditions: dog
In short: (§3)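 Adherent cells (2x10^4 cells/cm3) attached overnight, then were exposed to compound for 72 h. Medium was replaced with 5 mg/cm3 MTT, formazan was dissolved in DMSO and absorbance read at 595 nm. Percent growth was taken relative to untreated control minus background. GI50 came from a variable-slope log-inhibitor fit, as mean ± SD of three independent experiments in triplicate.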

Calf thymus DNA [5] = assay: Disruption of calf thymus DNA helix at 0.1, 0.3, 0.5, 0.7 compound to ds-polynucleotide ratio by CD-spectrophotometric method; assay type: nucleic-acid assay; conditions: Bos taurus
In short: (§4)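 Induced CD spectra were recorded in 1 cm quartz cuvettes in Na cacodylate buffer (I = 0.05 mol dm-3, pH 7.0) with ct-DNA or polyA-polyU. Compound was added at r = [compound]/[polynucleotide] = 0.1, 0.3, 0.5 and 0.7. The CD signal was followed as a function of r.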

Calf thymus DNA [6] = assay: Binding affinity to calf thymus DNA assessed as change in melting temperature at 0.3 compound to ds-polynucleotide ratio by spectrophotometric method; assay type: nucleic-acid assay; conditions: Bos taurus
In short: (§5)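 Thermal melting of ct-DNA (sonicated, filtered) or polyA-polyU in Na cacodylate buffer, I = 0.05 mol dm-3, pH 7.0, at given r = [compound]/[polynucleotide]; polynucleotide as phosphate concentration. Tm from maximum of first derivative, checked by tangent method. ΔTm = Tm(complex) − Tm(free nucleic acid), average of at least two measurements, error ±0.5 °C.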

Calf thymus DNA [7] = assay: Binding affinity to calf thymus DNA by UV-vis spectrophotometric method; assay type: nucleic-acid assay; conditions: Bos taurus; in short: as §2
K562 = assay: Growth inhibition of human K562 cells after 72 hrs by MTT assay; assay type: functional; conditions: K562, 72 h; in short: as §1
[8] = Binding affinity to polyA-polyU (unknown origin) by UV-vis spectrophotometric method; in short: as §2
Calf thymus DNA [9] = assay: Binding affinity to calf thymus DNA minor groove at 0.1, 0.3, 0.5, 0.7 compound to ds-polynucleotide ratio by CD-spectrophotometric method; assay type: nucleic-acid assay; conditions: Bos taurus; in short: as §4
HeLa = assay: Growth inhibition of human HeLa cells after 72 hrs by MTT assay; assay type: functional; in short: as §3
[10] = Solubility of the compound in water; assay type: physicochemical
Calf thymus DNA [11] = assay: Binding affinity to calf thymus DNA assessed as change in melting temperature at 0.1 compound to ds-polynucleotide ratio by spectrophotometric method; assay type: nucleic-acid assay; conditions: Bos taurus; in short: as §5
Caco-2 = assay: Growth inhibition of human Caco2 cells after 72 hrs by MTT assay; assay type: functional; conditions: Caco-2, 72 h; in short: as §3
Calf thymus DNA [12] = assay: Binding affinity to calf thymus DNA assessed as change in melting temperature at 0.5 compound to ds-polynucleotide ratio by spectrophotometric method; assay type: nucleic-acid assay; conditions: Bos taurus; in short: as §5
[13] = Binding affinity to polyA-polyU (unknown origin) assessed as change in melting temperature at 0.5 compound to ds-polynucleotide ratio by spectrophotometric method; in short: as §5
[14] = Binding affinity to polyA-polyU (unknown origin) assessed as change in melting temperature at 0.1 compound to ds-polynucleotide ratio by spectrophotometric method; in short: as §5
[15] = Binding affinity to polyA-polyU (unknown origin) assessed as change in melting temperature at 0.3 compound to ds-polynucleotide ratio by spectrophotometric method; in short: as §5
[16] = Induction of polyA-polyU (unknown origin) intercalation at 0.1, 0.3, 0.5, 0.7 compound to ds-polynucleotide ratio by CD-spectrophotometric method; in short: as §4

SMILES | Stability [1] | GI50 (Raji) [µM] | Activity (Calf thymus DNA [2]) [%] | Activity [3] | Activity (Calf thymus DNA [5]) | ΔTm (Calf thymus DNA [6]) [°C] | log Ks (Calf thymus DNA [7]) | GI50 (K562) [µM] | log Ks [8] | Activity (Calf thymus DNA [9]) | GI50 (HeLa) [µM] | solubility [10] [µM] | ΔTm (Calf thymus DNA [11]) [°C] | GI50 (Caco-2) [µM] | ΔTm (Calf thymus DNA [12]) [°C] | ΔTm [13] [°C] | ΔTm [14] [°C] | ΔTm [15] [°C] | Activity [16] | GI50 at 72 h [4] [µM]
CC(C)NC(=N)c1ccc(Oc2ccnc3cc(Cl)ccc23)cc1.Cl.Cl.Cl | Stable | 51.8 | – | – | – | 2.28 | – | 82.9 | – | – | 56.6 | 1000 | 2.01 | 47.7 | 2.28 | – | 0.36 | -0.36 | – | 57.7
CC(C)NC(=N)c1ccc(OCCNc2ccnc3cc(Cl)ccc23)cc1.Cl.Cl.Cl | Stable | > 100 | – | – | – | – | – | > 100 | – | – | > 100 | 1000 | – | > 100 | – | – | – | – | – | > 100
Cl.Cl.Clc1ccc2c(NCCOc3ccc(C4=NCCCN4)cc3)ccnc2c1 | Stable | > 100 | – | – | – | – | – | > 100 | – | – | > 100 | 1000 | – | > 100 | – | – | – | – | – | > 100
Cl.Cl.Cl.N=C(N)c1ccc(OCCNc2ccnc3cc(Cl)ccc23)cc1 | Stable | 58.9 | – | – | – | – | – | 49.5 | – | – | 74 | 1000 | – | 68.6 | – | – | – | – | – | 74.4
Cl.Cl.N=C(N)c1ccc(Oc2ccnc3cc(Cl)ccc23)cc1 | Stable | 53 | – | – | – | 2.17 | – | 62.5 | – | – | 59.1 | 1000 | 1.76 | 57.6 | 2.07 | -0.26 | 0 | -0.16 | – | 52.8
Cl.Cl.Clc1ccc2c(NCCOc3ccc(C4=NCCN4)cc3)ccnc2c1 | Stable | 51.5 | – | – | – | – | – | 51.9 | – | – | 60.8 | 1000 | – | 50.7 | – | – | – | – | – | 78.4
Cl.Cl.N=C(NC1CCCC1)c1ccc(OCCNc2ccnc3cc(Cl)ccc23)cc1 | Stable | 96.9 | – | – | – | – | – | 76.9 | – | – | > 100 | 1000 | – | 84.5 | – | – | – | – | – | > 100
Cl.Cl.Cl.N=C(N)c1ccc2nc(-c3ccc(Oc4ccnc5cc(Cl)ccc45)cc3)[nH]c2c1 | Stable | 111 | 79.8 | 6.9% | – | 2.84 | 6.83 | > 100 | 6.43 | Active | > 100 | 1000 | 2.07 | 82.9 | 2.9 | 0.21 | 2.98 | 0.72 | Active | > 100
CC(C)CNC(=N)c1ccc(OCCNc2ccnc3cc(Cl)ccc23)cc1.Cl.Cl.Cl | Stable | 86.2 | – | – | – | – | – | 77.3 | – | – | > 100 | 1000 | – | 92.6 | – | – | – | – | – | > 100

The remaining compounds from weak to strong by GI50 (Raji), led by results:

Stability [1] | GI50 (Raji) [µM] | Activity (Calf thymus DNA [2]) [%] | Activity [3] | Activity (Calf thymus DNA [5]) | ΔTm (Calf thymus DNA [6]) [°C] | log Ks (Calf thymus DNA [7]) | GI50 (K562) [µM] | log Ks [8] | Activity (Calf thymus DNA [9]) | GI50 (HeLa) [µM] | solubility [10] [µM] | ΔTm (Calf thymus DNA [11]) [°C] | GI50 (Caco-2) [µM] | ΔTm (Calf thymus DNA [12]) [°C] | ΔTm [13] [°C] | ΔTm [14] [°C] | ΔTm [15] [°C] | Activity [16] | SMILES | GI50 at 72 h [4] [µM]
Stable | 50.8 | – | – | – | 1.86 | – | 62 | – | – | 57 | 1000 | 2.08 | 53.3 | 1.96 | 1.32 | 1.62 | 1.22 | – | Cl.Cl.Clc1ccc2c(Oc3ccc(C4=NCCCN4)cc3)ccnc2c1 | 37.5
Stable | 46.7 | 60.2 | 17.9% | – | 1.41 | 5.88 | 59.7 | 6.05 | Active | 57 | 1000 | 1.07 | 43.2 | 2.08 | 0.25 | 1.64 | 0.78 | Active | CC(C)CNC(=N)c1ccc2nc(-c3ccc(Oc4ccnc5cc(Cl)ccc45)cc3)[nH]c2c1.Cl.Cl.Cl | 53.5
Stable | 41.5 | 36.7 | 22.8% | – | 2.91 | 6.23 | 54.6 | 6.31 | Active | 61.9 | 1000 | 1.41 | 47.4 | 3.07 | 6.82 | 0.18 | 4.06 | Active | Cl.Cl.N=C(NC1CCCC1)c1ccc2nc(-c3ccc(Oc4ccnc5cc(Cl)ccc45)cc3)[nH]c2c1 | 55.5
Stable | 40.8 | – | – | – | 2.67 | – | 48.7 | – | – | 57.7 | 1000 | 2.65 | 64 | 2.73 | 1.49 | 1.18 | 2.18 | – | Cl.Cl.Clc1ccc2c(Oc3ccc(C4=NCCN4)cc3)ccnc2c1 | 56.6
Stable | 40.6 | 68.5 | 69.7% | – | 3.2 | 5.76 | 27.6 | – | Active | > 100 | 1000 | 1.6 | 36.8 | 4.08 | 1.12 | -0.16 | 0.78 | Active | Cl.Cl.Clc1ccc2c(Oc3ccc(-c4nc5ccc(C6=NCCN6)cc5[nH]4)cc3)ccnc2c1 | 77.1
Stable | 29.3 | 17.7 | inactive | Active | 8.4 | 6.72 | 34.7 | inactive | Active | > 100 | 1000 | 4.84 | > 100 | 8.4 | – | – | – | – | Cl.Cl.Cl.N=C(N)c1ccc2nc(-c3ccc(OCCNc4ccnc5cc(Cl)ccc45)cc3)[nH]c2c1 | 71.6
Stable | 19.6 | 23.7 | inactive | Active | 9.05 | 6.63 | 17.2 | inactive | Active | > 100 | 1000 | 5.83 | > 100 | 9.83 | – | – | – | – | CC(C)NC(=N)c1ccc2nc(-c3ccc(OCCNc4ccnc5cc(Cl)ccc45)cc3)[nH]c2c1.Cl.Cl.Cl | > 100
Stable | 19 | 31 | inactive | Active | 9.76 | 6.52 | 13.3 | inactive | Active | > 100 | 1000 | 6.33 | > 100 | 10.8 | – | – | – | – | Cl.Cl.Cl.Clc1ccc2c(NCCOc3ccc(-c4nc5ccc(C6=NCCCN6)cc5[nH]4)cc3)ccnc2c1 | 100
